Experimental data as given in ChEMBL document CHEMBL4145497, “Discovery of 2-aminothiazolyl berberine derivatives as effectively antibacterial agents toward clinically drug-resistant Gram-negative Acinetobacter baumanii” (Eur J Med Chem, 2018).
Values after ≈ are worked out from the molar mass of the structure shown. Active and inactive are the calls of the source. The rule behind the calls is not given here.

Assays:
Staphylococcus aureus [1] = assay: Antibacterial activity against Staphylococcus aureus ATCC 25923 after 18 to 24 hrs by CLSI two fold serial dilution method; assay type: functional
Bacillus subtilis = assay: Antibacterial activity against Bacillus subtilis ATCC 21216 after 18 to 24 hrs by CLSI two fold serial dilution method; assay type: functional
Micrococcus luteus [2] = assay: Antibacterial activity against Micrococcus luteus ATCC 4698 after 18 to 24 hrs by CLSI two fold serial dilution method; assay type: functional
Escherichia coli [3] = assay: Antibacterial activity against Escherichia coli DH52 after 18 to 24 hrs by CLSI two fold serial dilution method; assay type: functional
Pseudomonas aeruginosa [4] = assay: Antibacterial activity against Pseudomonas aeruginosa ATCC 27853 after 18 to 24 hrs by CLSI two fold serial dilution method; assay type: functional
Candida albicans [5] = assay: Antifungal activity against Candida albicans ATCC 76615 by CLSI two fold serial dilution method; assay type: functional
Cyberlindnera jadinii = assay: Antifungal activity against Candida utilis ATCC 9950 by CLSI two fold serial dilution method; assay type: functional; conditions: Williopsis jadinii
Pichia norvegensis = assay: Antifungal activity against Candida mycoderma ATCC 96918 by CLSI two fold serial dilution method; assay type: functional
Aspergillus flavus = assay: Antifungal activity against Aspergillus flavus ATCC 204304 by CLSI two fold serial dilution method; assay type: functional
Saccharomyces cerevisiae = assay: Antifungal activity against Saccharomyces cerevisiae ATCC 9763 by CLSI two fold serial dilution method; assay type: functional
Candida parapsilosis = assay: Antifungal activity against Candida parapsilosis ATCC 22019 by CLSI two fold serial dilution method; assay type: functional; conditions: Lodderomyces parapsilosis
[6] = Aqueous solubility of the compound in phosphate buffer at pH 7.4 after 3 hrs by UV detection assay; assay type: physicochemical
Summary of the method: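 Water solubility measured at physiological pH, with berberine as the control.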

[7] = Cytotoxicity against human LO2 cells assessed as cell viability at 1.5625 to 100 ug/ml after 48 hrs by MTT assay relative to control; assay type: cell-based, L02; conditions: read-out: Activity
Summary of the method: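 Human hepatocyte LO2 cells exposed to compound across a concentration range for 48 h; viability read by colorimetric MTT assay; standard deviation from three independent experiments.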

Acinetobacter baumannii [8] = assay: Bactericidal activity against drug-resistant Acinetobacter baumannii assessed as reduction in number of viable bacterial load at 8 nmol/ml with in 2 hrs by time kill assay; assay type: functional
Acinetobacter baumannii [9] = assay: Antibacterial activity against drug-resistant Acinetobacter baumannii at 0.7 ug/ml measured 12 hrs post 10 serial passages; assay type: functional, organism-based
Acinetobacter baumannii [10] = assay: Induction of membrane permeabilization in drug-resistant Acinetobacter baumannii at 0.024 umol/ml incubated for 1 hr measured up to 120 mins by propidium iodide staining-based fluorescence spectra analysis; assay type: functional, organism-based
Micrococcus luteus [11] = assay: Potency index, ratio of berberine MIC to compound MIC for antibacterial activity against Micrococcus luteus ATCC 4698; assay type: functional
Escherichia coli [12] = assay: Potency index, ratio of norfloxacin MIC to compound MIC for antibacterial activity against Escherichia coli DH52; assay type: functional
Staphylococcus aureus [13] = assay: Antibacterial activity against methicillin-resistant Staphylococcus aureus N315 after 18 to 24 hrs by CLSI two fold serial dilution method; assay type: functional
Enterococcus faecalis = assay: Antibacterial activity against drug-resistant Enterococcus faecalis after 18 to 24 hrs by CLSI two fold serial dilution method; assay type: functional
Escherichia coli [14] = assay: Antibacterial activity against drug-resistant Escherichia coli after 18 to 24 hrs by CLSI two fold serial dilution method; assay type: functional
Pseudomonas aeruginosa [15] = assay: Antibacterial activity against drug-resistant Pseudomonas aeruginosa after 18 to 24 hrs by CLSI two fold serial dilution method; assay type: functional
Klebsiella pneumoniae = assay: Antibacterial activity against drug-resistant Klebsiella pneumoniae after 18 to 24 hrs by CLSI two fold serial dilution method; assay type: functional
Acinetobacter baumannii [16] = assay: Antibacterial activity against drug-resistant Acinetobacter baumannii after 18 to 24 hrs by CLSI two fold serial dilution method; assay type: functional
Candida albicans [17] = assay: Antifungal activity against drug-resistant Candida albicans by CLSI two fold serial dilution method; assay type: functional
Candida tropicalis = assay: Antifungal activity against drug-resistant Candida tropicalis by CLSI two fold serial dilution method; assay type: functional
Aspergillus fumigatus = assay: Antifungal activity against drug-resistant Aspergillus fumigatus by CLSI two fold serial dilution method; assay type: functional

Structure (SMILES)	MIC (Staphylococcus aureus [1]) [µM]	MIC (Bacillus subtilis) [µM]	MIC (Micrococcus luteus [2]) [µM]	MIC (Escherichia coli [3]) [µM]	MIC (Pseudomonas aeruginosa [4]) [µM]	MIC (Candida albicans [5]) [µM]	MIC (Cyberlindnera jadinii) [µM]	MIC (Pichia norvegensis) [µM]	MIC (Aspergillus flavus) [µM]	MIC (Saccharomyces cerevisiae) [µM]	MIC (Candida parapsilosis) [µM]	solubility at 3 h [6] [µg/mL]	further results
COc1cc(/C=N/Nc2nccs2)c2c(c1OCc1ccc(Cl)cc1Cl)CN1CCc3cc4c(cc3C1C2)OCO4 (stereo unspecified)	110 (≈ 67 µg/mL)	210 (≈ 128 µg/mL)	110 (≈ 67 µg/mL)	840 (≈ 512 µg/mL)	210 (≈ 128 µg/mL)	420 (≈ 256 µg/mL)	210 (≈ 128 µg/mL)	420 (≈ 256 µg/mL)	420 (≈ 256 µg/mL)	840 (≈ 512 µg/mL)	7 (≈ 4.27 µg/mL)	1900 (≈ 3.12 mM)	viability at 48 h [7]: > 80.5%; Activity (Acinetobacter baumannii [8]): >3 deltalog10CFU/ml; Activity (Acinetobacter baumannii [9]): Active; Activity (Acinetobacter baumannii [10]): Active
COc1cc(/C=N/Nc2nccs2)c2c(c1OCc1ccc(F)cc1)CN1CCc3cc4c(cc3C1C2)OCO4 (stereo unspecified)	110 (≈ 61.4 µg/mL)	230 (≈ 128 µg/mL)	60 (≈ 33.5 µg/mL)	460 (≈ 257 µg/mL)	230 (≈ 128 µg/mL)	230 (≈ 128 µg/mL)	230 (≈ 128 µg/mL)	120 (≈ 67 µg/mL)	460 (≈ 257 µg/mL)	460 (≈ 257 µg/mL)	30 (≈ 16.8 µg/mL)	374 to 3190 (≈ 0.669 to 5.71 mM)	Ratio (Micrococcus luteus [11]): 12
CCOc1c(OC)cc(/C=N/Nc2nccs2)c2c1CN1CCc3cc4c(cc3C1C2)OCO4 (stereo unspecified)	70 (≈ 33.5 µg/mL)	530 (≈ 254 µg/mL)	530 (≈ 254 µg/mL)	70 (≈ 33.5 µg/mL)	70 (≈ 33.5 µg/mL)	70 (≈ 33.5 µg/mL)	540 (≈ 258 µg/mL)	540 (≈ 258 µg/mL)	540 (≈ 258 µg/mL)	1070 (≈ 512 µg/mL)	30 (≈ 14.4 µg/mL)	10200 (≈ 21.3 mM)	–
CCCCCCOc1c(OC)cc(/C=N/NC(N)=S)c2c1CN1CCc3cc4c(cc3C1C2)OCO4 (stereo unspecified)	130 (≈ 66.4 µg/mL)	130 (≈ 66.4 µg/mL)	250 (≈ 128 µg/mL)	30 (≈ 15.3 µg/mL)	60 (≈ 30.6 µg/mL)	60 (≈ 30.6 µg/mL)	250 (≈ 128 µg/mL)	250 (≈ 128 µg/mL)	250 (≈ 128 µg/mL)	500 (≈ 255 µg/mL)	60 (≈ 30.6 µg/mL)	–	Ratio (Escherichia coli [12]): 53; MIC (Staphylococcus aureus [13]): 130 µM (≈ 66.4 µg/mL); MIC (Enterococcus faecalis): 30 µM (≈ 15.3 µg/mL); MIC (Escherichia coli [14]): 30 µM (≈ 15.3 µg/mL); MIC (Pseudomonas aeruginosa [15]): 60 µM (≈ 30.6 µg/mL); MIC (Klebsiella pneumoniae): 130 µM (≈ 66.4 µg/mL); MIC (Acinetobacter baumannii [16]): 60 µM (≈ 30.6 µg/mL); MIC (Candida albicans [17]): 60 µM (≈ 30.6 µg/mL); MIC (Candida tropicalis): 60 µM (≈ 30.6 µg/mL); MIC (Aspergillus fumigatus): 130 µM (≈ 66.4 µg/mL)
COc1cc(/C=N/Nc2nccs2)c2c(c1OCc1ccc(Cl)c(Cl)c1)CN1CCc3cc4c(cc3C1C2)OCO4 (stereo unspecified)	110 (≈ 67 µg/mL)	210 (≈ 128 µg/mL)	420 (≈ 256 µg/mL)	110 (≈ 67 µg/mL)	110 (≈ 67 µg/mL)	420 (≈ 256 µg/mL)	420 (≈ 256 µg/mL)	210 (≈ 128 µg/mL)	420 (≈ 256 µg/mL)	840 (≈ 512 µg/mL)	110 (≈ 67 µg/mL)	374 to 3190 (≈ 0.614 to 5.23 mM)	–
CCCCCCCCCCOc1c(OC)cc(/C=N/NC(N)=S)c2c1CN1CCc3cc4c(cc3C1C2)OCO4 (stereo unspecified)	30 (≈ 17 µg/mL)	230 (≈ 130 µg/mL)	230 (≈ 130 µg/mL)	30 (≈ 17 µg/mL)	230 (≈ 130 µg/mL)	60 (≈ 34 µg/mL)	450 (≈ 255 µg/mL)	230 (≈ 130 µg/mL)	450 (≈ 255 µg/mL)	230 (≈ 130 µg/mL)	110 (≈ 62.3 µg/mL)	–	Ratio (Escherichia coli [12]): 53; MIC (Staphylococcus aureus [13]): 30 µM (≈ 17 µg/mL); MIC (Enterococcus faecalis): 30 µM (≈ 17 µg/mL); MIC (Escherichia coli [14]): 30 µM (≈ 17 µg/mL); MIC (Pseudomonas aeruginosa [15]): 230 µM (≈ 130 µg/mL); MIC (Klebsiella pneumoniae): 230 µM (≈ 130 µg/mL); MIC (Acinetobacter baumannii [16]): 10 µM (≈ 5.67 µg/mL); MIC (Candida albicans [17]): 60 µM (≈ 34 µg/mL); MIC (Candida tropicalis): 30 µM (≈ 17 µg/mL); MIC (Aspergillus fumigatus): 7 µM (≈ 3.97 µg/mL)
COc1cc(/C=N/Nc2nccs2)c2c(c1OCc1ccc(Cl)cc1)CN1CCc3cc4c(cc3C1C2)OCO4 (stereo unspecified)	450 (≈ 259 µg/mL)	450 (≈ 259 µg/mL)	220 (≈ 127 µg/mL)	110 (≈ 63.3 µg/mL)	220 (≈ 127 µg/mL)	450 (≈ 259 µg/mL)	220 (≈ 127 µg/mL)	450 (≈ 259 µg/mL)	890 (≈ 512 µg/mL)	890 (≈ 512 µg/mL)	60 (≈ 34.5 µg/mL)	374 to 3190 (≈ 0.65 to 5.55 mM)	–
COc1cc(/C=N/Nc2nccs2)c2c(c1OCc1ccccc1)CN1CCc3cc4c(cc3C1C2)OCO4 (stereo unspecified)	240 (≈ 130 µg/mL)	470 (≈ 254 µg/mL)	240 (≈ 130 µg/mL)	950 (≈ 514 µg/mL)	240 (≈ 130 µg/mL)	470 (≈ 254 µg/mL)	470 (≈ 254 µg/mL)	60 (≈ 32.4 µg/mL)	950 (≈ 514 µg/mL)	950 (≈ 514 µg/mL)	60 (≈ 32.4 µg/mL)	374 to 3190 (≈ 0.692 to 5.9 mM)	–
COc1cc(/C=N/Nc2nccs2)c2c(c1OCC#N)CN1CCc3cc4c(cc3C1C2)OCO4 (stereo unspecified)	130 (≈ 63.6 µg/mL)	260 (≈ 127 µg/mL)	260 (≈ 127 µg/mL)	260 (≈ 127 µg/mL)	260 (≈ 127 µg/mL)	70 (≈ 34.3 µg/mL)	520 (≈ 255 µg/mL)	130 (≈ 63.6 µg/mL)	1050 (≈ 514 µg/mL)	1050 (≈ 514 µg/mL)	20 (≈ 9.79 µg/mL)	7020 to 10200 (≈ 14.3 to 20.8 mM)	–
